Measured values from different studies.
Organism: Pseudomonas aeruginosa
Effect on: microbial growth

NC[C@H]1O[C@H](O[C@H]2[C@H](O)[C@@H](O[C@H]3O[C@H](CO)[C@@H](O)[C@H](N)[C@H]3O)[C@H](N)C[C@@H]2N)[C@H](N)C[C@@H]1O
MIC (broth dilution): 13 µM

CCn1cc(C(=O)O)c(=O)c2cc(F)c(N3CCNCC3)cc21
MIC (broth dilution; ATCC9027): 2 µM

CC(C)Oc1c(NC(=O)c2ccc(NC(=O)[C@H](CC(N)=O)NC(=O)c3ccc(NC(=O)Cc4ccc(C#N)cc4)cc3)cc2)ccc(C(=O)Nc2ccc(C(=O)O)cc2)c1O
MIC (PA14): > 64 µg/mL

Cc1ccc(C)n1-c1ccc(-c2nnc(-c3c(Cl)cccc3Cl)[nH]2)cc1
MIC (broth dilution; ATCC10145; 18 h): 62.5 µg/mL

O=C1C[C@@H](c2ccc(O)cc2)Oc2cc(O)cc(O)c21
MIC (broth dilution; PAO1): 128 µg/mL

CC1=NN(CNc2ccc(C(=O)O)cc2)C(=O)C1=NNn1c(-c2ccccc2)nc2ccccc2c1=O
MIC (broth dilution; 24 h): 50.5 µM

CN(C)c1cc(CNCC(C)(C)C)c(O)c2c1C[C@H]1C[C@H]3[C@H](N(C)C)C(O)=C(C(N)=O)C(=O)[C@@]3(O)C(O)=C1C2=O
MIC (broth dilution; ATCC27853): > 32 µg/mL

CN(C)[C@@H]1C(O)=C(C(N)=O)C(=O)[C@@]2(O)C(O)=C3C(=O)c4c(cc5ccc(CN(C)S(C)(=O)=O)cc5c4O)C[C@H]3C[C@@H]12
MIC (broth dilution; ATCC27853): 32 µg/mL

CCCCCCCC(=O)Oc1c(C)c(O)c(C(=O)/C=C/c2ccccc2)c(OC)c1C
MIC (broth dilution; ATCC27853): 5000 µg/mL

CC1COc2c(N3CCN(C)CC3)c(F)cc3c(=O)c(C(=O)O)cn1c23 (stereo not shown)
MIC (broth dilution; PAO1): 1 µg/mL

CC(C)Oc1c(NC(=O)c2ccc(NC(=O)[C@H](CC(N)=O)NC(=O)c3ccc(NC(=O)c4ccc(F)cc4)cc3)cc2)ccc(C(=O)Nc2ccc(C(=O)O)cc2)c1O
MIC (PA14): > 64 µg/mL

Cc1ccc2nc(-c3ccc(Cl)cc3)n(Cc3ccccc3Cl)c2c1
MIC (broth dilution; ATCC27853): 512 µg/mL

COc1ccc(NCc2ccc(Oc3ccccn3)cc2)cc1
MIC: > 25 µg/mL

Cc1ccc(C)n1-c1ccc(-c2nnc(-c3ccccc3[N+](=O)[O-])[nH]2)cc1
MIC (broth dilution; ATCC10145; 18 h): 250 µg/mL

COC1CN(Cc2ccc3cc4c(c(O)c3c2)C(=O)C2=C(O)[C@]3(O)C(=O)C(C(N)=O)=C(O)[C@@H](N(C)C)[C@@H]3C[C@@H]2C4)C1
MIC (broth dilution; ATCC27853): 32 µg/mL

CC(C)Nc1nc(Cl)c2c(c1O)C(=O)C1=C(O)[C@]3(O)C(=O)C(C(N)=O)=C(O)[C@@H](N(C)C)[C@@H]3C[C@@H]1C2.Cl.Cl.Cl
MIC (broth dilution; ATCC27853): > 32 µg/mL

CC(C)Oc1c(NC(=O)c2ccc(NC(=O)[C@H](CC(N)=O)NC(=O)c3ccc(NC(=O)C(C)Oc4ccccc4)cc3)cc2)ccc(C(=O)Nc2ccc(C(=O)O)cc2)c1O (stereo partly shown)
MIC (PA14): > 64 µg/mL

CC(C)(C)Oc1ccc(CC2NC(=O)C(C(=O)NC(C(=O)NC3C(=O)N4C3SC(C)(C)C4C(=O)O)c3ccccc3)=C2O)cc1 (stereo not shown)
MIC: 12.5 µg/mL

CCCCCCC#Cc1cncc(-c2nnc(SCc3ccc(Cl)cc3)n2C2CC2)c1
MIC: ≥ 20 µg/mL

CC(C)Oc1c(NC(=O)c2ccc(NC(=O)[C@H](CC(N)=O)NC(=O)c3ccc(NC(=O)c4cc(C#N)cn4C)cc3)cc2)ccc(C(=O)Nc2ccc(C(=O)O)cc2)c1O
MIC (PA14): > 64 µg/mL

NC[C@@H]1CN[C@H](CNC(=O)c2cc3ccc(-c4ccc(F)cc4)cc3[nH]2)C1
MIC (broth dilution; PAO1): 25 µg/mL

CCCCCCC/C=C/C(=O)N1C(=O)/C(=C(\O)c2ccc(F)cc2)C(=O)C1CC(C)C (stereo not shown)
MIC (PA01): > 200 µg/mL

Cc1ccc2nc(-c3ccc([N+](=O)[O-])cc3)n(Cc3ccc(Cl)cc3)c2c1
MIC (broth dilution; ATCC27853): 256 µg/mL

CC(C)Oc1c(NC(=O)c2ccc(NC(=O)[C@H](CC(N)=O)NC(=O)c3ccc(NC(=O)c4ccc(NC(=O)c5ccc([N+](=O)[O-])cc5)cc4)cc3)cc2)ccc(C(=O)Nc2ccc(C(=O)O)cc2)c1O
MIC (PA14): > 64 µg/mL

COc1c(C)c(OC)c2c(c1C)OC(c1ccccc1)CC2=O (stereo not shown)
MIC (broth dilution; ATCC27853): 5000 µg/mL

CC1(C)SC2C(NC(=O)C(NC(=O)C3=C(O)C(Cc4ccccc4)NC3=O)c3ccccc3)C(=O)N2C1C(=O)O (stereo not shown)
MIC: 6.25 µg/mL

CNC(=O)c1cc(Oc2ccc(NC(=O)Nc3ccc(Cl)c(C(F)(F)F)c3)cc2)ccn1
MIC (DSM19882): > 100 µM

CC1=NN(CNC(=O)c2ccccc2)C(=O)C1=NNn1c(-c2ccccc2)nc2ccccc2c1=O
MIC (broth dilution; 24 h): 51.9 µM

COc1cc(C(=O)Nc2ccc(C(=O)N[C@@H](CC(N)=O)C(=O)Nc3ccc(C(=O)Nc4ccc(C(=O)Nc5ccc(C(=O)O)cc5)c(O)c4OC(C)C)cc3)cc2)ccc1C#N
MIC (PA14): > 64 µg/mL

CCCNc1nc(N(C)C)c2c(c1O)C(=O)C1=C(O)[C@]3(O)C(=O)C(C(N)=O)=C(O)[C@@H](N(C)C)[C@@H]3C[C@@H]1C2.Cl.Cl
MIC (broth dilution; ATCC27853): > 32 µg/mL

CC(C)Oc1c(NC(=O)c2ccc(NC(=O)[C@H](CC(N)=O)NC(=O)c3ccc(NC(=O)c4cc(=O)c(O)c[nH]4)cc3)cc2)ccc(C(=O)Nc2ccc(C(=O)O)cc2)c1O
MIC (PA14): > 64 µg/mL

CC(C)CNc1nc(Cl)c2c(c1O)C(=O)C1=C(O)[C@]3(O)C(=O)C(C(N)=O)=C(O)[C@@H](N(C)C)[C@@H]3C[C@@H]1C2.Cl.Cl.Cl
MIC (broth dilution; ATCC27853): > 32 µg/mL

Clc1cccc(NCc2ccc(Oc3ccccn3)cc2)c1
MIC: > 50 µg/mL

O=C(Cc1cc(O)c(O)c(O)c1)NCCCCCCCC[P+](c1ccccc1)(c1ccccc1)c1ccccc1.[Br-]
MIC (broth dilution; ATCC27853; 18 h): > 32 µg/mL

CC[C@H]1OC(=O)[C@H](C)[C@@H](O[C@H]2C[C@@](C)(OC)[C@@H](O)[C@H](C)O2)[C@H](C)[C@@H](O[C@@H]2O[C@H](C)C[C@H](N(C)C)[C@H]2O)[C@](C)(O)C[C@@H](C)CN(C)[C@H](C)[C@@H](O)[C@]1(C)O
MIC (broth dilution): 100 µg/mL

COc1c(C)c(OC)c(C(=O)/C=C/c2ccccc2)c(OC)c1C
MIC (broth dilution; ATCC27853): 5000 µg/mL

CCCCCCC/C=C/C(=O)N1C(=O)/C(=C(\O)c2ccc(OCOCCOC)cc2)C(=O)C1CC(C)C (stereo not shown)
MIC (PA01): > 200 µg/mL
